Results: PMC11041979 (International Journal of Nanomedicine, 2024)
Converted amounts (≈) assume the structure as drawn.

Legend:
[1] = literature value; cited from earlier work
Water solubility assay = format: physicochemical
In short: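 Saturated aqueous test-compound solutions were sonicated, centrifuged and diluted 10–500-fold. Carbon dots (3 mg/mL stock) were diluted to 10 levels, 1500–3.12 μg/mL. Samples were centrifuged at 10000 rpm for 10 min and filtered through 0.22 µm. HPLC used a C18 column at 30°C with 0.4% acetic acid water–acetonitrile 85:15 at 1.0 mL/min and detection at 318 nm. Calibration followed Chinese Pharmacopoeia methods.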

[2] = Pharmacokinetics of MA in rats after oral gavage; format: in vivo, Sprague-Dawley rats
In short: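 Male Sprague-Dawley rats (200 ± 20 g), acclimatised 1 week, fasted 12 h with free water. Test compound given by gavage at 20 mg/kg (2 mg/mL) as an aqueous suspension or as a saturated suspension in carbon-dot solution (stirred 20 min). Orbital blood drawn 5–1440 min into heparin. Plasma protein-precipitated with acetonitrile:acetic acid 9:1, isomangiferin internal standard, UHPLC-MS/MS. Mean ± SD.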

[3] = Sprague-Dawley, rat, plasma, po, 20 mg/kg

SMILES: O=c1c2cc(O)c(O)cc2oc2cc(O)c([C@@H]3O[C@H](CO)[C@@H](O)[C@H](O)[C@H]3O)c(O)c12 [MA, Mangiferin]
- Tmax after oral administration [1]: about 267.49 ± 108.29 min
- solubility of MA in water with MC-CDs (Water solubility assay; aqueous MC-CDs solution, MC-CDs concentration exceeding 100 μg/mL): increases significantly
- solubility (Water solubility assay; water, thermodynamic from solid): 115 µg/mL (≈ 273 µM)
- maximum concentration ([2]; MA, oral, preliminary rat pharmacokinetics): 200 ng
- AUC(0-t) [2, 3]: 1.52 ± 2.64 ng·h/mL
- Cmax [2, 3]: 0.201 ± 0.0314 ng/mL
- Tmax [2, 3]: 4 ± 1.42 h
- half-life [2, 3]: 3.27 ± 2.18 h
